ChEMBL document CHEMBL1138564, “Microwave-induced synthesis and anti-microbial activities of 7,10,11,12-tetrahydrobenzo[c]acridin-8(9H)-one derivatives” (2009)

How the values were obtained:
Format in all cases: functional
[1] = tested on: Trichoderma viride; test: Antimicrobial activity against Trichoderma viride NCIM 1195 at 10 ug/disk after 72 hrs by disk diffusion method; details: NCIM 1195, 72 h, read-out: DIZ
In short: (§1)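 Clotrimazole reference disc at 10 µg/disc. Fungal inoculum of 100 µl at 10⁶ CFU/ml was spread on Sabouraud's dextrose agar and incubated at 27 °C for 72 h. The read-out was inhibition zone diameter.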

[2] = tested on: Penicillium chrysogenum; test: Antimicrobial activity against Penicillium chrysogenum NCIM 707 at 10 ug/disk after 72 hrs by disk diffusion method; details: NCIM 707, 72 h, read-out: DIZ
In short: (§2)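 Disc diffusion on Sabouraud's dextrose agar. 100 µl of fungal suspension at 10⁶ CFU/ml is spread on the plate. Discs carry test compounds at two loadings in DMSO; DMSO alone is the negative control. Clotrimazole disc is the positive reference. Plates are incubated at 27 °C for 72 h, and the zone of inhibition diameter is measured.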

[3] = tested on: Aspergillus flavus; test: Antimicrobial activity against Aspergillus flavus NCIM 902 at 10 ug/disk after 72 hrs by disk diffusion method; details: NCIM 535, 72 h, in the assay text read “NCIM 535” for “NCIM 902”, read-out: DIZ; in short: as §2
[4] = tested on: Aspergillus fumigatus; test: Antimicrobial activity against Aspergillus fumigatus NCIM 902 at 10 ug/disk after 72 hrs by disk diffusion method; details: NCIM 902, 72 h, read-out: DIZ; in short: as §2
[5] = tested on: Lipomyces lipofer; test: Antimicrobial activity against Lipomyces lipofer NCIM 3252 at 10 ug/disk after 72 hrs by disk diffusion method; details: NCIM 3252, 72 h, read-out: DIZ; in short: as §2
[6] = tested on: Aspergillus niger; test: Antimicrobial activity against Aspergillus niger NCIM 902 at 10 ug/disk after 72 hrs by disk diffusion method; details: NCIM 902, 72 h, read-out: DIZ; in short: as §2
[7] = tested on: Aspergillus parasiticus; test: Antimicrobial activity against Aspergillus parasiticus NCIM 904 at 10 ug/disk after 72 hrs by disk diffusion method; details: NCIM 904, 72 h, read-out: DIZ; in short: as §2
[8] = tested on: Rhodotorula mucilaginosa; test: Antimicrobial activity against Rhodotorula rubra NCIM 3174 at 10 ug/disk after 72 hrs by disk diffusion method; details: NCIM 3174, 72 h, read-out: DIZ; in short: as §1

Clc1ccccc1C(c1ccccc1)(c1ccccc1)n1ccnc1 [CLOTRIMAZOLE]
zone of inhibition at 10 µg/disc [1]: 19 mm | zone of inhibition at 10 µg/disc [2]: 21 mm | zone of inhibition at 10 µg/disc [3]: 16 mm | zone of inhibition at 10 µg/disc [4]: 18 mm | zone of inhibition at 10 µg/disc [5]: 18 mm | zone of inhibition at 10 µg/disc [6]: 16 mm | zone of inhibition at 10 µg/disc [7]: 18 mm | zone of inhibition at 10 µg/disc [8]: 17 mm
